Measurements from different studies.
Effect on: enzyme activity
Action: inhibitor
CA2: Carbonic anhydrase 2 (CA2, Bos taurus, UniProt P00921)
CDK6 with cyclin D3: Cyclin-dependent kinase 6, with cyclin D3 (CDK6, Homo sapiens, UniProt Q00534)
YCK2: Serine/threonine protein kinase YCK2 (YCK2, Candida albicans, UniProt A0A1D8PKB4)
MTOR: Serine/threonine-protein kinase mTOR (MTOR, Homo sapiens, UniProt P42345)
EGFR: Epidermal growth factor receptor (EGFR, Homo sapiens, UniProt P00533)

| SMILES | target | test | IC50 |
| --- | --- | --- | --- |
| COc1cc(-c2[nH]c(=S)nc3nc(Nc4ccc(S(N)(=O)=O)cc4)sc23)ccc1O | CA2 | absorbance | 79.5 nM |
| Cc1cc(S(=O)(=O)NCCO[C@H]2CC[C@H](CN3CCC(c4ccn5c(N6CCC(=O)NC6=O)cnc5c4)CC3)CC2)ccc1Nc1ncc2cc(Cl)c(=O)n(C3CCCC3)c2n1 | CDK6 with cyclin D3 | radiometric | 153 nM |
| c1ccc(-c2n[nH]cc2-c2ccncn2)nc1 | YCK2 | ADP detection | 1600 nM |
| C[C@@H]1O[C@@H](O[C@H]2[C@H](Oc3cc(O)c4c(c3)O[C@H](c3ccc(O)cc3)CC4=O)O[C@H](CO)[C@@H](O)[C@@H]2O)[C@H](O)[C@H](O)[C@H]1O | CA2 | absorbance | 83 nM |
| COc1ccc(-c2ccc3c(N4CCOC[C@@H]4C)nc(N4CCOC[C@@H]4C)nc3n2)cc1COCCOCCOCCOCCONC(=O)c1ccc(F)c(F)c1Nc1ccc(I)cc1F | MTOR | FRET | 28 to 40 nM |
| CNS(=O)(=O)c1ccc(Nc2ncc(C(F)(F)F)c(N3CCC(C)(O)CC3)n2)c(C)c1 | CDK6 with cyclin D3 | radiometric | 794 nM |
| Clc1ccc(Nc2ccncc2)cc1Cl | DNA-3-methyladenine glycosylase (Homo sapiens, UniProt P29372) | – | > 99000 nM |
| CC(=O)c1nc2ccccc2n1Cc1cn([C@@H]2OC[C@@H](O)[C@H](O)[C@H]2O)nn1 | EGFR | – | 132 nM |
| c1ccc(Cn2cc(-c3ccnc4ccccc34)c(-c3ccccn3)n2)cc1 | YCK2 | ADP detection | 1000 nM |
| N=C(N)c1ccc(OCCCCCOc2ccc(C(=N)N)cc2)cc1 | Neutrophil elastase (ELANE, Homo sapiens, UniProt P08246) | absorbance | > 100000 nM |
| CNS(=O)(=O)c1ccc(Nc2ncc(C(F)(F)F)c([C@H]3CC[C@](C)(O)CC3)n2)c(C)c1 | CDK6 with cyclin D3 | radiometric | 715 nM |
| C[C@H]1COCCN1c1nc(N2CCOC[C@@H]2C)c2ccc(-c3cccc(C(=O)NCCOCCOCCOCCONC(=O)c4ccc(F)c(F)c4Nc4ccc(I)cc4F)c3)nc2n1 | MTOR | FRET | 330 nM |
| COc1ccc(N2CCN(Cc3cn4c(-c5ccc(Br)cc5)nnc4s3)CC2)cc1 | Ferroptosis suppressor protein 1 (AIFM2, Homo sapiens, UniProt Q9BRQ8) | absorbance | 34 nM |
| Cc1cc2c(C(N)=O)c(N)n(-c3c(C)ccc(O)c3C)c2nc1C | Serine/threonine-protein kinase B-raf (BRAF, Homo sapiens, UniProt P15056) | ADP detection | 15.3 nM |
| O=C(/C=C/c1ccc(F)cc1)c1nc2ccccc2n1Cc1cn([C@@H]2OC[C@@H](O)[C@H](O)[C@H]2O)nn1 | EGFR | – | 75 nM |
| Nc1cc(N2C(=O)c3ccccc3C2=O)nc(SCC(=O)NN=Cc2ccc(Cl)cc2)n1 | EGFR | – | 880 nM |
| c1coc(-c2n[nH]cc2-c2ccnc3ccccc23)c1 | YCK2 | ADP detection | 830 nM |
| NS(=O)(=O)c1ccc(-n2nc(C(=O)NN=Cc3ccc(O)cc3)cc2-c2ccccc2)cc1 | Serine/threonine-protein kinase B-raf (BRAF, Homo sapiens, UniProt P15056, V600E) | – | 18500 nM |
| Cn1cc(-c2ccnc3ccccc23)c(-c2ccccn2)n1 | YCK2 | ADP detection | 550 nM |
| CNS(=O)(=O)c1ccc(Nc2ncc(C(F)(F)F)c(N3CCCC(C)(O)C3)n2)c(C)c1 (centres unmarked) | CDK6 with cyclin D3 | radiometric | 4320 nM |
| CNC(c1ccccc1)c1c(N)[nH]c(=O)[nH]c1=O (centres unmarked) | EGFR | – | 4600 nM |
| Nc1cnccc1Nc1ccc(Cl)c(Cl)c1 | SMUG1 (Homo sapiens, UniProt Q53HV7) | – | > 100000 nM |
| O=C1C(=O)N(CCn2ncc3c(=O)[nH]cnc32)c2ccc(Cl)cc21 | CDK6 with cyclin D3 | ADP detection | 603 nM |
